According to ChEMBL document CHEMBL1926621, “New potent 5-HT(2A) receptor ligands containing an N'-cyanopicolinamidine nucleus: Synthesis and in vitro pharmacological evaluation” (Eur J Med Chem, 2012):

What was measured:
[1] = target: 5-hydroxytryptamine receptor 2A (Rattus norvegicus, UniProt P14842); assay: Displacement of [3H]ketanserin from Sprague-Dawley rat brain cortex serotonin 5-HT2A receptor after 15 mins by liquid scintillation counting; details: for Ki: read-out: Ki
Summary of the method: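 Male Sprague-Dawley rat frontal cortex membranes in 50 mM Tris-HCl, 0.5 mM EDTA, 10 mM MgCl2 pH 7.4, with 0.1% ascorbate and pargyline. 0.4 nM [3H]ketanserin, 5 mg wet tissue, 15 min at 37 °C. Filtered on PEI-soaked glass fibre. Six compound concentrations in triplicate. IC50 converted to Ki by Cheng-Prusoff.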

D(1A) dopamine receptor = D(1A) dopamine receptor (Rattus norvegicus, UniProt P18901); assay: Displacement of [3H]SCH-23390 from rat corpora striatum dopamine D1 receptor after 15 mins by liquid scintillation counting; details: read-out: Ki
Sequence of D(1A) dopamine receptor (P18901 whole entry): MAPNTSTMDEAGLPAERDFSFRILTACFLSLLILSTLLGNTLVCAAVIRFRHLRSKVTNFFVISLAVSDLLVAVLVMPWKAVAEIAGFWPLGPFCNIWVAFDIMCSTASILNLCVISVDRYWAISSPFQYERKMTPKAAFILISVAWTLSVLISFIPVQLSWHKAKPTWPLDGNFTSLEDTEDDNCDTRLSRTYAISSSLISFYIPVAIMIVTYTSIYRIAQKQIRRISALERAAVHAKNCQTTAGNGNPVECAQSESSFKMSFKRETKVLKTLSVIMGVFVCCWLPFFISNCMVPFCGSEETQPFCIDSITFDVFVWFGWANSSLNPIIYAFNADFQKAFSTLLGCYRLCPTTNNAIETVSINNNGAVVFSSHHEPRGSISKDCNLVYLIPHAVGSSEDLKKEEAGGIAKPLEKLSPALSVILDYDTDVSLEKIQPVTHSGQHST
Summary of the method: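 Rat corpora striata homogenized in 50 mM Tris-HCl pH 7.7, spun twice at 50,000 g. Resuspended in Tris-HCl with NaCl, KCl, CaCl2, MgCl2, ascorbic acid and pargyline. 0.4 nM [3H]SCH-23390 final, 3 mg fresh tissue, 15 min at 37 °C. Nonspecific binding with piflutixol. Ki by Cheng-Prusoff from triplicate six-point curves.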

D(2) dopamine receptor = D(2) dopamine receptor (Rattus norvegicus, UniProt P61169); assay: Displacement of [3H]spiperone from rat corpora striatum dopamine D2 receptor after 15 mins by liquid scintillation counting; details: read-out: Ki
Sequence of D(2) dopamine receptor (P61169 whole entry): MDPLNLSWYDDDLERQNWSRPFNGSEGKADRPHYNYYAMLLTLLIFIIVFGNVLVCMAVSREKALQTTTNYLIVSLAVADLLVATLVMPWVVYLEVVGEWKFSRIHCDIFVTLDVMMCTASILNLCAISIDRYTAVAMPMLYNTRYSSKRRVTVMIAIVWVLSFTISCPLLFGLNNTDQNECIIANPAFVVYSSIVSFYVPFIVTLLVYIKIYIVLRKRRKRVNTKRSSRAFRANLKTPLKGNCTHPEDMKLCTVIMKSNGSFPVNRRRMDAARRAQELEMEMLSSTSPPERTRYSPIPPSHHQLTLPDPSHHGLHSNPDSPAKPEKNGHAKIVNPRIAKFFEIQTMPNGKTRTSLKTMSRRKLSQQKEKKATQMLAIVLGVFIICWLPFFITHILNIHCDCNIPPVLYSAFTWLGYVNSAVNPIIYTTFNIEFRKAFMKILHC
Summary of the method: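 Corpora striata membranes in Tris-HCl buffer containing NaCl, KCl, CaCl2, MgCl2, ascorbic acid and pargyline. [3H]spiperone 0.4 nM final, 3 mg fresh tissue, incubated 15 min at 37 °C. GF/B filtration, scintillation counting. Six concentrations in triplicate. IC50 converted to Ki via Cheng-Prusoff.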

[2] = target: T1, Adrenergic receptor alpha-2 (Rattus norvegicus, UniProt P22086+P19328+P22909); assay: Displacement of [3H]yohimbine from rat brain cortex adrenergic alpha2 receptor after 30 mins by liquid scintillation counting
T1 sequence (P22086 whole entry): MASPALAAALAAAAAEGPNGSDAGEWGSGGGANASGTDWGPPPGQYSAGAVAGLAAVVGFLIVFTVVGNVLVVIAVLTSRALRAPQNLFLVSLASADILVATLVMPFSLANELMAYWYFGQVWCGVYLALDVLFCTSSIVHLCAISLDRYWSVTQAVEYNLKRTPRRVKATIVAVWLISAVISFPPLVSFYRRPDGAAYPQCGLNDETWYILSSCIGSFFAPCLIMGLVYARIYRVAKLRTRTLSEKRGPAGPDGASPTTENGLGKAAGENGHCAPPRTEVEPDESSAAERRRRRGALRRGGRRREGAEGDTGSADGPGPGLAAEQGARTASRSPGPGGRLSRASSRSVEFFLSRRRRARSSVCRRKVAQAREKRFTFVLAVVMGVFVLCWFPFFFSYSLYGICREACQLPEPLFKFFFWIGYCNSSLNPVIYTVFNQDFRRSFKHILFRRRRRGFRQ
T1 sequence (P19328 whole entry): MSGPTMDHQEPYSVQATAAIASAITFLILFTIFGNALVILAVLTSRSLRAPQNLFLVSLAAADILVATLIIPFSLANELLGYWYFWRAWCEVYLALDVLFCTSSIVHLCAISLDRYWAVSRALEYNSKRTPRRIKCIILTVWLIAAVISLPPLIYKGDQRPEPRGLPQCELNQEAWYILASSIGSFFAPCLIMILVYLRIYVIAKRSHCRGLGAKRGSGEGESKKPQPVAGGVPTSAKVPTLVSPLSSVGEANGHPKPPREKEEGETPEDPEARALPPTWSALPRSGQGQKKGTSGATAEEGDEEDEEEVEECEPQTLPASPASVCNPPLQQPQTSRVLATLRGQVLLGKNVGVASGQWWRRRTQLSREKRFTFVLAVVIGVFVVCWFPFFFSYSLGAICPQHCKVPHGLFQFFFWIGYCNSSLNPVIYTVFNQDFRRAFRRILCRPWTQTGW
T1 sequence (P22909 whole entry): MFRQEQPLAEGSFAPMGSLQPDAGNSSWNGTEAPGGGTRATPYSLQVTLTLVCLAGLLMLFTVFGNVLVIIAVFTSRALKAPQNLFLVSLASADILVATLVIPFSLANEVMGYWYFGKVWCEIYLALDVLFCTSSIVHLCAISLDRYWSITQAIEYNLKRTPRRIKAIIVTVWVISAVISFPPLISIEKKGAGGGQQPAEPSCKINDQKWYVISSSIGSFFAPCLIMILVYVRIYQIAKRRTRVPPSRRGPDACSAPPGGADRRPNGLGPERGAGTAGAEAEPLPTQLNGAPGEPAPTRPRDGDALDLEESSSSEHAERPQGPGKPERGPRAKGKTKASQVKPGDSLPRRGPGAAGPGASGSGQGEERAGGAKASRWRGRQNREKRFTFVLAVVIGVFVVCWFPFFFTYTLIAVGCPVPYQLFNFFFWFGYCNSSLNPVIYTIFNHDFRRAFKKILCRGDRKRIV
Summary of the method: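 Cortex homogenized in 5 mM Tris-HCl, 5 mM EDTA pH 7.3, spun three times at 50,000 g, resuspended in 50 mM Tris-HCl, 0.5 mM EDTA pH 7.5. [3H]yohimbine 1 nM final, 10 mg fresh tissue, 30 min at 25 °C. Phentolamine defined nonspecific binding. Ki by Cheng-Prusoff.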

[3] = target: 5-hydroxytryptamine receptor 2A (Rattus norvegicus) (UniProt P14842); assay: Displacement of [3H]ketanserin from Sprague-Dawley rat brain cortex serotonin 5-HT2A receptor at 0.001 uM after 15 mins by liquid scintillation counting
Sequence of 5-hydroxytryptamine receptor 2A (Rattus norvegicus) (P14842 whole entry): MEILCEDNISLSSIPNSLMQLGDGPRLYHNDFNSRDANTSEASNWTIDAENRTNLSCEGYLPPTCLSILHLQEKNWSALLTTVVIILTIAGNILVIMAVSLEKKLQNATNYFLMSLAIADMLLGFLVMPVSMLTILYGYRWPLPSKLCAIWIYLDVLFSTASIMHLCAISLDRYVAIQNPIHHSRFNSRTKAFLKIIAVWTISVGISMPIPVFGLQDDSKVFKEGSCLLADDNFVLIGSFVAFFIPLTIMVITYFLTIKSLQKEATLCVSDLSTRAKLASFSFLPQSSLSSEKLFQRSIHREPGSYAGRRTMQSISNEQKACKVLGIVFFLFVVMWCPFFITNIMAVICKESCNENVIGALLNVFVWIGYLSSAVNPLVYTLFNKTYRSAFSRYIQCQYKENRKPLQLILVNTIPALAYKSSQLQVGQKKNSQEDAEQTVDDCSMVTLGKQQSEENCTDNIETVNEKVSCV

[4] = target: 5-hydroxytryptamine receptor 2A (Rattus norvegicus) (UniProt P14842); assay: Displacement of [3H]ketanserin from Sprague-Dawley rat brain cortex serotonin 5-HT2A receptor at 0.00001 uM after 15 mins by liquid scintillation counting
[5] = target: 5-hydroxytryptamine receptor 2A (Rattus norvegicus) (UniProt P14842); assay: Displacement of [3H]ketanserin from Sprague-Dawley rat brain cortex serotonin 5-HT2A receptor at 0.0000001 uM after 15 mins by liquid scintillation counting

Sequence of 5-hydroxytryptamine receptor 2A (P14842 whole entry): as above

Row | IC50 [1] [nM] | Ki [1] [nM] | Ki (D(1A) dopamine receptor) [nM] | Ki (D(2) dopamine receptor) [nM] | Ki [2] [nM] | inhibition [3] [%] | inhibition [4] [%] | inhibition [5] [%] | SMILES
1 | 0.00105 | 0.000778 | > 10000 | 83.7 | > 10000 | 85.9 | 62.8 | 34.9 | N#C/N=C(\NCCCN1CCN(c2cccc(C(F)(F)F)c2)CC1)c1ccccn1
2 | 0.00212 | 0.00157 | > 10000 | > 10000 | 245 | 95.1 | 65.9 | 21.9 | COc1ccccc1N1CCN(CCCN/C(=N\C#N)c2ccccn2)CC1
3 |  | 0.867 | > 10000 | > 10000 | 318 |  |  |  | Cc1cccc(N2CCN(CCCN/C(=N\C#N)c3ccccn3)CC2)c1C
4 |  | 1.12 | > 10000 | > 10000 | > 10000 |  |  |  | N#C/N=C(\NCCCN1CCN(c2ccccn2)CC1)c1ccccn1
5 |  | 2730 | 52.4 | > 10000 | 571 |  |  |  | CCOc1ccccc1N1CCN(CCCN/C(=N\C#N)c2ccccn2)CC1
6 | 0.0217 | 0.0161 | > 10000 | > 10000 |  | 70.4 | 44.3 | 24.2 | N#C/N=C(\NCCCN1CCN(c2ncccn2)CC1)c1ccccn1
